# Assay results: ChEMBL document CHEMBL5030531, “Synthetic Glycolipids as Molecular Vaccine Adjuvants: Mechanism of Action in Human Cells and In Vivo Activity” (J Med Chem, 2021)
# Activity calls are given as the source filed them. No cut-off for these calls is given here.
# Key:
# [1] = target: Myeloid differentiation primary response protein MyD88 (Homo sapiens) (UniProt Q99836); test: Activation of MyD88 dependent pathway in human THP-1 derived macrophages assessed as increase in IL-1 beta secretion at 10 to 25 uM measured after 18 hrs by ELISA; details: Macrophage, filed as activator, dose 10-25 µM
# Procedure, shortened: (§1)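 THP-1 cells differentiated with PMA 25 ng/mL for 72 h, then rested 24 h in fresh medium before stimulation with compound (range 0.1–1 to 10–25 μM) in RPMI/10% FBS for 18 h. S-LPS and MPLA used as references. TNFα, IL-1β, IL-6 in supernatants quantified by sandwich ELISA at 450 nm (570 nm correction).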
# Macrophage [2] = test: Induction of IL-1beta production in human THP-1 derived macrophages assessed as accumulation of IL-1beta precursor in cell lysates at 20 uM measured up to 18 hrs by ELISA; type: functional, subcellular; details: time hrs <=18
# Procedure, shortened: (§2)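 Differentiated THP-1 macrophages treated with compound at 20 μM (S-LPS, R-LPS 100 ng/mL; MPLA 1 μg/mL) for 3, 6 and 18 h. IL-1β measured by ELISA in both cell lysates and supernatants; n = 3, one-way ANOVA versus untreated.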
# [3] = Toxicity in C57BL/6 […] assessed as effect on body weight at 10 ug measured daily for 7 days; details: mouse, in vivo, 168 h; dose 10 µg, time 7 day
# Procedure, shortened: (§3)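 Six-week-old female C57BL/6 mice were injected subcutaneously in the flank with 10 μg adjuvant in 50 μL PBS. Mice were monitored and weighed daily for 7 days, with injection-site response and alertness noted. Group size is n = 3 per treatment in the methods and n = 4 in the figure legend.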
# [4] = Toxicity in C57BL/6 […] assessed as state of alertness at 10 ug observed daily for 7 days; details: mouse, in vivo, 168 h; dose 10 µg, time 7 day; procedure, shortened: as §3
# Macrophage [5] = test: Activation of TRIF dependent pathway in human THP-1 derived macrophages assessed as increase in RSAD2 expression measured after 6 hrs; type: tissue-based; details: filed as activator
# Procedure, shortened: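 RSAD2 mRNA in differentiated THP-1 macrophages after compound at 10 μM, measured by RT-qPCR (annealing 60 °C) with β-actin housekeeping gene. Expressed as ΔΔCt fold change versus untreated cells; n = 3, Wilcoxon test.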
# Macrophage [6] = test: Induction of IL-1beta production in human THP-1 derived macrophages assessed as secretion of IL-1beta mature form in supernatant at 20 uM measured up to 18 hrs by ELISA; type: functional, tissue-based; details: time hrs <=18; procedure, shortened: as §2
# Macrophage [7] = test: Activation of TRIF dependent pathway in human THP-1 derived macrophages assessed as increase in IFNbeta mRNA expression measured 2 hrs post treatment by real-time PCR; details: filed as activator
# [8] = target: Myeloid differentiation primary response protein MyD88 (Homo sapiens) (UniProt Q99836); test: Activation of MyD88 dependent pathway in human THP-1 derived macrophages assessed as increase in IL-6 secretion at 10 to 25 uM measured after 18 hrs by ELISA; details: Macrophage, filed as activator, dose 10-25 µM; procedure, shortened: as §1
# HEK-Blue hTLR4 [9] = test: Activation of AP-1 in LPS-stimulated HEK-Blue hTLR4 cells assessed as increase in release of SEAP reporter protein level incubated for 18 hrs by QUANTI-blue assay; type: cell-based; details: Homo sapiens, filed as activator
# Procedure, shortened: (§4)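 HEK-Blue hTLR4 cells (HEK293 with CD14, TLR4, MD-2 and NF-κB/AP-1-driven SEAP) in DMEM/10% FBS, seeded overnight (37 °C, 5% CO2), washed, then exposed to compound 0.1–25 μM in fresh medium for 18 h. SEAP in supernatant read with QUANTI-Blue substrate (0.5–4 h, RT) at OD 630 nm. Normalized to 100 ng/mL S. minnesota smooth LPS; mean percentage of three independent experiments.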
# [10] = target: Myeloid differentiation primary response protein MyD88 (Homo sapiens) (UniProt Q99836); test: Activation of MyD88 dependent pathway in human THP-1 derived macrophages assessed as increase in TNF alpha secretion at 10 to 25 uM measured after 18 hrs by ELISA; details: Macrophage, filed as activator, dose 10-25 µM; procedure, shortened: as §1
# [11] = target: T1, Toll-like receptor 4/MD-2 (Homo sapiens) (UniProt O00206+Q9Y6Y9); test: Binding affinity to NTA sensor chip immobilized recombinant human TLR4/MD2 assessed as dissociation rate kinetics by surface plasmon resonance analysis; type: protein-complex assay; details: filed as agonist
# Procedure, shortened: (§5)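 Recombinant human TLR4/MD2 complex (20 μg/mL in 10 mM sodium acetate pH 4.0) amine-coupled to NTA chip after NiCl2 and EDC/NHS activation, ethanolamine-blocked. Analytes sonicated 15 min and diluted in PBS-P+ with 5% DMSO, injected over the series 4.34–69.50 μM or 5.34–85.50 μM. Regeneration 50 mM NaOH. Kinetics fitted to 1:1 model after solvent correction.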
# Macrophage [12] = test: Inhibition of IL-1beta release in human THP-1 derived macrophages pretreated with NLRP3 inhibitor MCC950 for 1 hr followed by compound addition and measured after 6 hrs by ELISA and immunoblotting analysis; type: functional, tissue-based
# Procedure, shortened: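 Differentiated THP-1 macrophages preincubated 1 h with MCC950 at 0.01, 0.1, 1 and 10 μM. Cells were then stimulated 6 h with compound at 20 μM or with S-LPS at 100 ng/mL. Secreted IL-1β measured by ELISA and by immunoblot of supernatants.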
# [13] = target: NACHT, LRR and PYD domains-containing protein 3 (Homo sapiens) (UniProt Q96P20); test: Activation of NLRP3 inflammasome in human THP-1 derived macrophages assessed as increase in caspase-1 cleavage at 20 uM by immunoblotting analysis; type: tissue-based; details: Macrophage, filed as activator
# Procedure, shortened: (§6)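 After 6 h of compound at 20 μM, differentiated THP-1 macrophage lysates were immunoblotted for pro-caspase-1 and pro-IL-1β. Methanol/chloroform-precipitated supernatants were probed for cleaved caspase-1 and cleaved IL-1β (Asp116), with chemiluminescent detection. Released IL-1β was also measured by ELISA.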
# [14] = target: Toll-like receptor 4 (Homo sapiens) (UniProt O00206); test: Activation of human TLR4 in IL-1beta stimulated HEK-Blue Null cells assessed as NF-kappaB activation at 0.1 to 25 uM incubated for 18 hrs by QUANTI- blue assay; type: tissue-based; details: dose 0.1-25 µM
# Procedure, shortened: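 HEK-Blue Null cells, which carry the SEAP reporter but lack LPS receptors, were given compound (0.1–25 μM) for 18 h. SEAP was read by QUANTI-Blue at OD 630 nm and normalized to 100 ng/mL human IL-1β as positive control. Results are the mean percentage of three independent experiments.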
# Macrophage [15] = test: Activation of TRIF dependent pathway in human THP-1 derived macrophages assessed as increase in IFNbeta mRNA expression by measuring fold increase measured 2 hrs post treatment by real-time PCR relative to control; details: filed as activator
# Mus musculus [16] = test: Immuno-adjuvant activity in C57BL/6 mouse assessed as increase in levels of anti-ova total IgG in sera at 10 ug administered subcutaneously on day 1 and as booster dose on day 22 in presence of ovalbumin and […] by ELISA; type: functional, organism-based; details: dose 10.0 µg
# Procedure, shortened: (§7)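 Female C57BL/6 mice (n = 8) given 50 μL s.c. in the flank of 500 μg endotoxin-depleted OVA mixed with 10 μg adjuvant in PBS. Booster on opposite flank day 22; OVA-only control group. Tail-vein sera taken days 21 and 41, serially diluted 1:100–1:12 800 and assayed by ELISA on OVA-coated plates (4 μg/mL). Detection with HRP anti-mouse IgG, TMB, A450.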
# [17] = target: Toll-like receptor 2 (Homo sapiens) (UniProt O60603); test: Agonist activity human TLR2 in PAM2CSK4 stimulated HEK-Blue hTLR2 cells at 0.1 to 25 uM incubated for 18 hrs by QUANTI-blue assay; type: cell-based; details: dose 0.1-25 µM
# Procedure, shortened: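 HEK-Blue hTLR2 cells exposed 18 h to compound (0.1–25 μM); SEAP in supernatant by QUANTI-Blue at OD 630 nm. Values normalized to PAM2CSK4 (10 ng/mL, 18 h) and expressed as mean percentage of three independent experiments.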
# Mus musculus [18] = test: Immuno-adjuvant activity in C57BL/6 mouse assessed as increase in levels of anti-ova total IgG in sera at 10 ug administered subcutaneously in presence of ovalbumin and measured 21 days post immunization by ELISA; type: functional, organism-based; details: dose 10.0 µg, time 21.0 day; procedure, shortened: as §7
# [19] = target: Toll-like receptor 4 (Homo sapiens) (UniProt O00206); test: Antagonist activity at human TLR4 in LPS-stimulated HEK-Blue hTLR4 cells assessed as inhibition of LPS-induced SEAP production at 0.1 to 25 uM incubated for 18 hrs by QUANTI-blue assay; details: dose 0.1-25 µM
# [20] = target: T2, Nuclear factor NF-kappa-B complex (Homo sapiens) (UniProt Q00653+P19838+Q04206); test: Activation of NF-kappaB in LPS-stimulated HEK-Blue hTLR4 cells assessed as increase in release of SEAP reporter protein level incubated for 18 hrs by QUANTI-blue assay; type: cell-based; details: filed as activator; procedure, shortened: as §4
# Macrophage [21] = test: Activation of TRIF dependent pathway in human THP-1 derived macrophages assessed as STAT1 phosphorylation at 10 uM pretreated with anti-IFNAR2 antibody for 1 hr followed by compound addition and measured after 3 hrs by immunoblotting analysis; details: filed as activator
# [22] = target: NACHT, LRR and PYD domains-containing protein 3 (Homo sapiens) (UniProt Q96P20); test: Activation of NLRP3 inflammasome in human THP-1 derived macrophages assessed as increase in IL-1beta maturation and release at 20 uM measured after 6 hrs by ELISA; type: tissue-based; details: Macrophage, filed as activator; procedure, shortened: as §6
# [23] = target: T1, Toll-like receptor 4/MD-2 (Homo sapiens); test: Binding affinity to NTA sensor chip immobilized recombinant human TLR4/MD2 assessed as maximum response by surface plasmon resonance analysis; type: protein-complex assay; details: filed as agonist; procedure, shortened: as §5
# [24] = target: T1, Toll-like receptor 4/MD-2 (Homo sapiens); test: Binding affinity to NTA sensor chip immobilized recombinant human TLR4/MD2 assessed as association rate constant by surface plasmon resonance analysis; type: protein-complex assay; details: filed as agonist; procedure, shortened: as §5
# [25] = Toxicity in C57BL/6 […] assessed as local response at injection site at 10 ug observed daily for 7 days; details: mouse, in vivo, 168 h; dose 10 µg, time 7 day; procedure, shortened: as §3
# [26] = target: Myeloid differentiation primary response protein MyD88 (Homo sapiens) (UniProt Q99836); test: Activation of MyD88 dependent pathway in human THP-1 derived macrophages assessed as increase in NF-kappaB p65 phosphorylation at 10 uM measured after 1 hr by immunoblotting analysis; type: tissue-based; details: Macrophage, filed as activator
# Procedure, shortened: (§8)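 PMA-differentiated THP-1 macrophages treated with compound at 10 μM (S-LPS 100 ng/mL, MPLA 1 μg/mL as references) and harvested at set times. RIPA lysates with protease/phosphatase inhibitors separated by SDS-PAGE, transferred to PVDF and probed for phospho-p65 (Ser536) and phospho-p38 (Thr180/Tyr182) with β-actin as loading control. Detection by chemiluminescence, densitometry; representative of at least two experiments.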
# Macrophage [27] = test: Activation of TRIF dependent pathway in human THP-1 derived macrophages assessed as increase in IRF3 phosphorylation at 10 uM measured up to 3 hrs by immunoblotting analysis; type: tissue-based; details: filed as activator, time hrs <=3
# Procedure, shortened: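 Differentiated THP-1 macrophages exposed to compound at 10 μM, alongside S-LPS and R-LPS (100 ng/mL each) and MPLA (1 μg/mL), and collected over a time course. Lysates were immunoblotted for phospho-IRF3 (Ser386) with β-actin as loading control and detected by chemiluminescence.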
# [28] = target: Myeloid differentiation primary response protein MyD88 (Homo sapiens) (UniProt Q99836); test: Activation of MyD88 dependent pathway in human THP-1 derived macrophages assessed as increase in MAPK p38 phosphorylation at 10 uM measured after 1 hr by immunoblotting analysis; type: tissue-based; details: Macrophage, filed as activator; procedure, shortened: as §8
# HEK-Blue hTLR4 [29] = test: Activation of AP-1 in LPS-stimulated HEK-Blue hTLR4 cells assessed as increase in release of SEAP reporter protein level at 0.1 to 25 uM incubated for 18 hrs by QUANTI-blue assay; type: cell-based; details: Homo sapiens, dose 0.1-25 µM; procedure, shortened: as §4
# [30] = target: T2, Nuclear factor NF-kappa-B complex (Homo sapiens); test: Activation of NF-kappaB in LPS-stimulated HEK-Blue hTLR4 cells assessed as increase in release of SEAP reporter protein level at 0.1 to 25 uM incubated for 18 hrs by QUANTI-blue assay; type: cell-based; details: dose 0.1-25 µM; procedure, shortened: as §4
# Chain of Toll-like receptor 4 (Homo sapiens) (O00206 whole entry): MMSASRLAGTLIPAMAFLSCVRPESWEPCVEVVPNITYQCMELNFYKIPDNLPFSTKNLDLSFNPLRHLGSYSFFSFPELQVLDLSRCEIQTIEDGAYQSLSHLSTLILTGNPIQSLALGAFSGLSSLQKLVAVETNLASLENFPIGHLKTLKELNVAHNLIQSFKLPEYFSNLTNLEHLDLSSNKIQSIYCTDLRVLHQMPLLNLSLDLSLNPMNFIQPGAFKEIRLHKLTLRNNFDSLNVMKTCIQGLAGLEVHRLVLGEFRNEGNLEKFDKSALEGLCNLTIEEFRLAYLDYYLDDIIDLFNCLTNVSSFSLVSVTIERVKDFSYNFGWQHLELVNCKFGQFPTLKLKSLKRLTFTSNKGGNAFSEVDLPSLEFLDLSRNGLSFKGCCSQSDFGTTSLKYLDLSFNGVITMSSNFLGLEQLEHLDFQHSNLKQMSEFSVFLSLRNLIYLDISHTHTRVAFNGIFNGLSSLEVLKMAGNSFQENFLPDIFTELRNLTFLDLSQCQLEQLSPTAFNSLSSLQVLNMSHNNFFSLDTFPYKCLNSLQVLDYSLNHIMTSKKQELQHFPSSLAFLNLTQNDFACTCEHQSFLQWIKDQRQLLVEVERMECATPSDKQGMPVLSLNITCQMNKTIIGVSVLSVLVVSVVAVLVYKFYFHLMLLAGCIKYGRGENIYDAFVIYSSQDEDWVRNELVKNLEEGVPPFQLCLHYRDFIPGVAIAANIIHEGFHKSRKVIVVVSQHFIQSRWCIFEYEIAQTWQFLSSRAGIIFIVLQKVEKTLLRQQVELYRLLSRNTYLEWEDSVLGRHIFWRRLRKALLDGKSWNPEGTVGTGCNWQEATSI
# Chain of Myeloid differentiation primary response protein MyD88 (Homo sapiens) (Q99836 whole entry): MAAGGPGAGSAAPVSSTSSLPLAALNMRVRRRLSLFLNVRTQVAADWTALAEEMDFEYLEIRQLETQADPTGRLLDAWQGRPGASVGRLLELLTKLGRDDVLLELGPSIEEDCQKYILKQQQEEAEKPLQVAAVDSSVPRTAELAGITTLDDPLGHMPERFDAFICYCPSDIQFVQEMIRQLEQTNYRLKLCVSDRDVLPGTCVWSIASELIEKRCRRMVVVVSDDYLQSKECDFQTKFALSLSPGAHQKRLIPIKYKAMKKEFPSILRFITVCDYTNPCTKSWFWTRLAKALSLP
# T2 sequence (P19838 whole entry, looked up): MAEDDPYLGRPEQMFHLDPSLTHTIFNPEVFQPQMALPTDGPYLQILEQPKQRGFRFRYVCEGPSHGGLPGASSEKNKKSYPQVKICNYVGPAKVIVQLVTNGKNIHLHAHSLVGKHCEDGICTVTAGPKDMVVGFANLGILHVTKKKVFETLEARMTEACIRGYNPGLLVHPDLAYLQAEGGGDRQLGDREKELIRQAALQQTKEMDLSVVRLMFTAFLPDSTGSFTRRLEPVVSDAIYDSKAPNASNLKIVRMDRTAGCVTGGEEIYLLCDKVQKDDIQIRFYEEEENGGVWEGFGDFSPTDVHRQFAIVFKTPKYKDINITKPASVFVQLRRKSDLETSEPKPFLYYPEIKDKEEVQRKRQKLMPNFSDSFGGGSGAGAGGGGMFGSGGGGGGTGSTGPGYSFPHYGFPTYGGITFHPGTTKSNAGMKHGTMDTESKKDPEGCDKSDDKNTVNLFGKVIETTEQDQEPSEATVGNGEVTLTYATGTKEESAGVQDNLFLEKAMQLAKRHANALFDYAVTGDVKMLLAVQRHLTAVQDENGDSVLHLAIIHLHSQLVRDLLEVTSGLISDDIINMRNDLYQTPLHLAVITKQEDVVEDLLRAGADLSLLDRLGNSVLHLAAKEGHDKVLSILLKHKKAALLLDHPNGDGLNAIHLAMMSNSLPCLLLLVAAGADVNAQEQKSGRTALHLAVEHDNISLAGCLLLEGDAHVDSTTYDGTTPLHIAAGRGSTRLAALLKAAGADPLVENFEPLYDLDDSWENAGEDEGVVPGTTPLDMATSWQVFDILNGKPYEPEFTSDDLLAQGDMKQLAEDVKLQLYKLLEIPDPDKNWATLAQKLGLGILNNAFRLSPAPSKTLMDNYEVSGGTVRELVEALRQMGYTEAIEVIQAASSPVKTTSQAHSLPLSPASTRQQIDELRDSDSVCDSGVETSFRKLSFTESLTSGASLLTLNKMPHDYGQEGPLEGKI
# T2 sequence (Q00653 whole entry, looked up): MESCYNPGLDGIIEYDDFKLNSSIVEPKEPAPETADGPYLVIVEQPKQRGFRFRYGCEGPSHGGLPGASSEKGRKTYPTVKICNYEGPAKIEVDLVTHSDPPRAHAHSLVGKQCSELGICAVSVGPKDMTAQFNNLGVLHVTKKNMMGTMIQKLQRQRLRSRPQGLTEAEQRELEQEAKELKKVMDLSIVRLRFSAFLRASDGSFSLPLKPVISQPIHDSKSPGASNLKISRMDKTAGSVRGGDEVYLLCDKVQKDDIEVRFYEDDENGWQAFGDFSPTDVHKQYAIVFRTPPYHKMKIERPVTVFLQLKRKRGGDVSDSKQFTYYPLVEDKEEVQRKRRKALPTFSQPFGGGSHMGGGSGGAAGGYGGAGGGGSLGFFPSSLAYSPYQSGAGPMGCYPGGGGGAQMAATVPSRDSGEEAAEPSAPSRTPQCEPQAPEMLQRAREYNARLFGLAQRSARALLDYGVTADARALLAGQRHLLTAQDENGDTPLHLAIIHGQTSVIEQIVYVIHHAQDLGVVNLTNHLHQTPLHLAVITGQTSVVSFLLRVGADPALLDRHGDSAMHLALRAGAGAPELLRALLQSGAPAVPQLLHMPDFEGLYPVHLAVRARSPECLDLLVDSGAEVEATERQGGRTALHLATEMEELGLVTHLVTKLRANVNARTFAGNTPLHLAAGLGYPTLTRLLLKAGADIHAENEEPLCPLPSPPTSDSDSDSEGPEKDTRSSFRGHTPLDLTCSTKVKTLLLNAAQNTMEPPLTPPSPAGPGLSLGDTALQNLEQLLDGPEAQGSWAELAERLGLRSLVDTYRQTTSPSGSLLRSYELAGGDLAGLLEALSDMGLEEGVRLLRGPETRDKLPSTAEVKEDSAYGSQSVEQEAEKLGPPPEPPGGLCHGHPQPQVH
# T2 sequence (Q04206 whole entry, looked up): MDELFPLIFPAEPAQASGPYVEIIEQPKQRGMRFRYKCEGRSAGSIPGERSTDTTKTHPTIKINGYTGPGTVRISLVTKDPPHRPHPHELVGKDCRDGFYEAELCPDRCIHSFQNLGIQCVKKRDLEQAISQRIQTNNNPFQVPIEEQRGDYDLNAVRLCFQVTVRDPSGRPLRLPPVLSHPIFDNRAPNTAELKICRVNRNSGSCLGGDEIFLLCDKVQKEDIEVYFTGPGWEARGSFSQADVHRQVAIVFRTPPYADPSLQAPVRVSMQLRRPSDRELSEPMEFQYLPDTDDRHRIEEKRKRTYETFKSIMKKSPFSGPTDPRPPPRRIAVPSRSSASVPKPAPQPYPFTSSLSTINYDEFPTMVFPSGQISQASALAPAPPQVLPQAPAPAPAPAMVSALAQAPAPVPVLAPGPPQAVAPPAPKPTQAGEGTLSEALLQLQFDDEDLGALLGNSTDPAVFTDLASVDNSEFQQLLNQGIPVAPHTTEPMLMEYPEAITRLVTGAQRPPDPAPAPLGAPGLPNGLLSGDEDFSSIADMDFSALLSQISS
# Chain of NACHT, LRR and PYD domains-containing protein 3 (Homo sapiens) (Q96P20 whole entry, the tested form may be a part): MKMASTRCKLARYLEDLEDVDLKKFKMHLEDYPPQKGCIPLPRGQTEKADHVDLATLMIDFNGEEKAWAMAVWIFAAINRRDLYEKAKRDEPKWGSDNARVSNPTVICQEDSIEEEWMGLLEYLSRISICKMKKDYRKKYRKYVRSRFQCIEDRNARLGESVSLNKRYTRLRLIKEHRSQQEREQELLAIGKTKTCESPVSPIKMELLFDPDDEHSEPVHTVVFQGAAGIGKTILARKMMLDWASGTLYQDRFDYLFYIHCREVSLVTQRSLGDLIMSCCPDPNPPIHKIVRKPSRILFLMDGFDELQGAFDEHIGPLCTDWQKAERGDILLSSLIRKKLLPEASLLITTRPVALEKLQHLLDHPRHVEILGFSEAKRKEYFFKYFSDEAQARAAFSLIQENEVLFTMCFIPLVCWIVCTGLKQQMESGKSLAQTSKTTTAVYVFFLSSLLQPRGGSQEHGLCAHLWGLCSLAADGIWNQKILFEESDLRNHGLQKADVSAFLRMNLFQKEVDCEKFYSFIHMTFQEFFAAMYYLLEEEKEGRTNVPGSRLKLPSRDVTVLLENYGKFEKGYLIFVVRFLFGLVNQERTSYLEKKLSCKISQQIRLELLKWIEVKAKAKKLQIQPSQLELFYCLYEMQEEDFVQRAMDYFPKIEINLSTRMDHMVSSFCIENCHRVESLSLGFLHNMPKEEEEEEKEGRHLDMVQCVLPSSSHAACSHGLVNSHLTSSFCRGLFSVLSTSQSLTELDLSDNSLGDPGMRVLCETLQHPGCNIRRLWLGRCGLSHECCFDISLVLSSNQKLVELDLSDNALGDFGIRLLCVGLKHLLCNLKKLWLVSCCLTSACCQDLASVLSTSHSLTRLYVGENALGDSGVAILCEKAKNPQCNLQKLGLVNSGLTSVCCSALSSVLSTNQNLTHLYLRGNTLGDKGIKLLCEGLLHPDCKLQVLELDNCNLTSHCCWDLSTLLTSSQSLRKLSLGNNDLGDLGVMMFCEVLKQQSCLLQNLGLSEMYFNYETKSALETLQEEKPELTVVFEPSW
structure (smiles),measurement,setting,value
CCCCCCCCCCCC(=O)N[C@H]1[C@@H](OP(=O)([O-])[O-])O[C@H](CO)[C@@H](OC(=O)CCCCCCCCCCC)[C@@H]1OC(=O)CCCCCCCCCCC.[Na+].[Na+],Activity,[1],Active
same,Activity,Macrophage [2],Active
same,Activity,[3],Non-Toxic
same,Activity,[4],Non-Toxic
same,Activity,Macrophage [5],Active
same,Activity,Macrophage [6],Active
same,Activity,Macrophage [7],Active
same,Activity,[8],Active
same,Activity,HEK-Blue hTLR4 [9],Dose-Dependent Effect
same,Activity,[10],Active
same,Kdiss,[11],5.19 10^-4/s
same,inhibition,Macrophage [12],Dose-Dependent Effect
same,Activity,[13],Active
same,Activity,[14],inactive
same,fold change (FC),Macrophage [15],20
same,Activity,Mus musculus [16],Active
same,Activity,[17],inactive
same,Activity,Mus musculus [18],Active
same,Activity,[19],inactive
same,Activity,[20],Dose-Dependent Effect
same,Activity,Macrophage [21],Active
same,Activity,[22],Active
same,Rmax,[23],29.1 RU
same,Ka,[24],9.15 10^2/Ms
same,Activity,[25],Non-Toxic
same,Activity,[26],Active
same,Activity,Macrophage [27],Active
same,Activity,[28],Active
CCCCCCCCCCCCCC(=O)N[C@H]1[C@@H](OP(=O)(O)O)O[C@H](COP(=O)(O)O)[C@@H](OC(=O)CCCCCCCCCCCCC)[C@@H]1OC(=O)CCCCCCCCCCCCC,Activity,[19],inactive
same,Activity,HEK-Blue hTLR4 [29],inactive
same,Activity,[30],inactive
